Source: ChEMBL document CHEMBL1126064, “Enzymatic synthesis and comparative biological evaluation of a phosphonate analogue of the lipid A precursor” (1992)

Tests used:
Oryctolagus cuniculus [1] = experiment: Increase in temperature of three rabbits treatment with the compound at a dose of 1 ug/kg.; type: functional
Oryctolagus cuniculus [2] = experiment: Increase in temperature of three rabbits treatment with the compound at a dose of 50 ug/kg.; type: functional
[3] = molecular target: T1, Ornithine decarboxylase (Mus musculus) (UniProt P00860); experiment: Compound was evaluated for the stimulation of Ornithine decarboxylase (ODC) activity in murine macrophagelike cell line RAW264 as a parameter for macrophage stimulation, and the pyrogenicity test in rabbits at a concentration of 10 ug/ml
T1 sequence (whole entry): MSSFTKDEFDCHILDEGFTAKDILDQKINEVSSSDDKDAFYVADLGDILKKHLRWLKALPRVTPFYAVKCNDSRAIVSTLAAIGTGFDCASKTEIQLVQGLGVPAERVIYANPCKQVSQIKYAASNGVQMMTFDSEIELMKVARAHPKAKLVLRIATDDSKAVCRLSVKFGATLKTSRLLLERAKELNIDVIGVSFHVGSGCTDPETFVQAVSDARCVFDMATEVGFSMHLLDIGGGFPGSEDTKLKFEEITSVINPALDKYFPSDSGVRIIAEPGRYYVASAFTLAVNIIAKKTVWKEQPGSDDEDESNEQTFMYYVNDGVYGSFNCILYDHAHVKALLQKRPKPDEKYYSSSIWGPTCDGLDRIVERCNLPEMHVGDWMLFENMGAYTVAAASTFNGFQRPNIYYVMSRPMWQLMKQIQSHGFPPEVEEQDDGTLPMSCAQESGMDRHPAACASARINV
Outline: (§1)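 RAW-264 cells at 5.5 × 10^5 cells/mL in serum-free DMEM-H21 with 15 mM HEPES and 1 mM pyruvate, held overnight at 37 °C/5% CO2. Murine γ-IFN (2000 units/mL) and test material in pyrogen-free water then added for 4 h. Cells were lysed by sonication, and ODC in the supernatant was assayed with [3H]-L-ornithine plus 1 mM L-ornithine stock, 60 min at 37 °C. LPS 5 ng/mL served as internal standard.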

[4] = molecular target: T1, Ornithine decarboxylase (Mus musculus); experiment: Compound was evaluated for the stimulation of Ornithine decarboxylase (ODC) activity in murine macrophagelike cell line RAW264 as a parameter for macrophage stimulation, and the pyrogenicity test in rabbits at a concentration of 0.5 ug/ml; outline: as §1
[5] = molecular target: T1, Ornithine decarboxylase (Mus musculus); experiment: Compound was evaluated for the stimulation of Ornithine decarboxylase (ODC) activity in murine macrophagelike cell line RAW264 as a parameter for macrophage stimulation, and the pyrogenicity test in rabbits at a concentration of 0.02 ug/ml; outline: as §1
[6] = molecular target: T1, Ornithine decarboxylase (Mus musculus); experiment: Compound was evaluated for the stimulation of Ornithine decarboxylase (ODC) activity in murine macrophagelike cell line RAW264 as a parameter for macrophage stimulation, and the pyrogenicity test in rabbits at a concentration of 2 ug/ml; outline: as §1
[7] = Endotoxic activity determined by limulus amoebocyte lysate (LAL) assay
[8] = molecular target: T1, Ornithine decarboxylase (Mus musculus); experiment: Compound was evaluated for the stimulation of Ornithine decarboxylase (ODC) activity in murine macrophagelike cell line RAW264 as a parameter for macrophage stimulation, and the pyrogenicity test in rabbits at a concentration of 0.1 ug/ml; outline: as §1

| SMILES | increase in temperature (Oryctolagus cuniculus [1]) | increase in temperature (Oryctolagus cuniculus [2]) | Stimulation [3] | Stimulation [4] | Stimulation [5] | Stimulation [6] | EU [7] | Stimulation [8] |
| --- | --- | --- | --- | --- | --- | --- | --- | --- |
| CCCCCCCCCCCC(O)CC(=O)N[C@@H]1C(OCC2OC(OP(=O)(O)O)[C@@H](NC(=O)CC(O)CCCCCCCCCCC)C(OC(=O)CC(O)CCCCCCCCCCC)[C@@H]2O)OC(CO)[C@@H](O)C1OC(=O)CC(O)CCCCCCCCCCC (stereo partly specified) | 2.1 | 5.95 | 97% | 60% | 2% | 98% | 80000 g⁻¹ | 30% |
| CCCCCCCCCCCC(O)CC(=O)N[C@@H]1C(OCC2OC(P(=O)(O)O)[C@@H](NC(=O)CC(O)CCCCCCCCCCC)C(OC(=O)CC(O)CCCCCCCCCCC)[C@@H]2O)OC(CO)[C@@H](O)C1OC(=O)CC(O)CCCCCCCCCCC (stereo partly specified) [PHOSPHONATE ANALOGUE OF LIPID A] | 2.1 | 6.6 | 84% | 70% | 5% | 75% | 30000 g⁻¹ | 20% |
